NR1D1 modulator: modulates human Rev-erb alpha binding to DNA; AID 1259318; P20393; Rev-erbα–FITC-DNA binding, fluorescence polarization, 90 min; activity, % at 10 µM; 0.79% of 370,000 active;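 active = activity above about 14%, limit read from the data; passing the limit was not always enough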;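 also: 0% = DMSO wells with 35 nM protein and 100% = DMSO wells with 750 nM protein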
Target sequence (P20393 whole entry, looked up): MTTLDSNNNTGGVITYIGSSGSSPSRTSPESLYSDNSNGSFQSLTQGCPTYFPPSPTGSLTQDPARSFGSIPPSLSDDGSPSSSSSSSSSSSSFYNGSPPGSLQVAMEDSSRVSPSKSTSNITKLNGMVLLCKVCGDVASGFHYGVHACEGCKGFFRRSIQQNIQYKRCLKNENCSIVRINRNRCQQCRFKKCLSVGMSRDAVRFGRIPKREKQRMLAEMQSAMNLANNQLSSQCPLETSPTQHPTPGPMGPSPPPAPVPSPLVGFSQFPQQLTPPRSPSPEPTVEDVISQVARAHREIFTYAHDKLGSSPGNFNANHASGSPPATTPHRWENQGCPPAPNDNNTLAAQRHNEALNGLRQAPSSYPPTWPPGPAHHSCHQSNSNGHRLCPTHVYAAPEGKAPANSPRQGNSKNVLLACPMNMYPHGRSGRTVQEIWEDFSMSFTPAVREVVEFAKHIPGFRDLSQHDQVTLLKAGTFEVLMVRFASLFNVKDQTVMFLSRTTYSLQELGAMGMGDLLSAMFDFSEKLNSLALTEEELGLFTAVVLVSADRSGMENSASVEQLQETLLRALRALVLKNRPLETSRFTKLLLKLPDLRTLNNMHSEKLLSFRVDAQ
NR2E3 ag-1: activates human photoreceptor nuclear receptor NR2E3; Q9Y5X4; GST-NR2E3/biotin-RetCOR TR-FRET, 1536-well; inhibition of corepressor binding, % at 4.78 µM; 0.12% of 320,000 active;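 active = percent inhibition above the cutoff of mean plus 3 SD of all tested compounds, set per screening campaign, cut at about 20% in these data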;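 also: 0% = DMSO wells and 100% = biotin wells as full block of FRET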
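Material: NR2E3–RetCOR corepressor complex / Incubation: Compound–protein incubation for 5 h at 4 °C / Dosing: compound at 4.8 µM, single dose / Detection: time-resolved FRET / Benchmarks: high control biotin, low control 0.6% DMSO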
VLA-4 inh: inhibition in a human VLA-4 binding assay; inhibition, % (about 7 µM as worked out from the volumes in the protocol); VLA-4 expressing cells, ligand binding flow cytometry; P13612; 0.2% of 330,000 active; in the data active = inhibition above about 50%
NR2E3 ag-2: human photoreceptor-specific nuclear receptor agonism; AID 602229; inhibition of corepressor binding, % at 3.98 µM; CHO-S Gal4-NCOR/VP16-NR2E3 two-hybrid, luciferase; 0.35% of 360,000 active; Q9Y5X4;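 active = inhibition above the mean of all tested compounds plus 3 SD, cut at about 70% in these data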;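 also: 0% = DMSO with NR2E3 transfected cells and 100% = cells lacking NR2E3 construct; higher means lower luciferase signal from less NR2E3 corepressor binding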
PG9 binder: PG9 antibody binding by small molecule | TR-FRET gp120-PG9 antibody binding | inhibition, % at 6.7 µM | 0.43% of 360,000 active; in the data active = inhibition above about 8.5%
VLA-4 mod pick: confirmation of allosteric modulators of human VLA-4 integrin | shares compounds with VLA-4 inh | U937 cells, HUTS-21 LIBS mAb binding, flow cytometry; LDV ligand present at threefold Kd | inhibition, % at 6.7 µM | 2% of 1,300 active | AID 2813; in the data active = inhibition above about 40%;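 also: 0% = ligand without compound and 100% = no ligand background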
* = called active by the depositor; . = no result given; ! = a repeat was not active. This is a sample that favours compounds with a hit; in the whole collection about 1.6% have one here.

SMILES	NR1D1 modulator	NR2E3 ag-1	VLA-4 inh	NR2E3 ag-2	PG9 binder	VLA-4 mod pick
COC1=CC(=O)C[C@@H](C)C12Oc1c(Cl)c(OC)cc(OC)c1C2=O (some centres undefined)	-11	.	.	.	.	.
CCC(=O)c1ccc(OCC(=O)NCCC2=CCCCC2)c(OC)c1	5	-2	11	6	0	.
CC(C)[C@H](NC(=O)C1CCCC1)C(=O)N1CCC[C@H]1C(=O)NCc1ccccc1	-12	.	.	.	0	.
COc1ccc(S(=O)(=O)NCC(=O)O)cc1C(=O)NC1CCCCC1	3	-2	41	-4	0	-7
OC1C(O)C(O)C(O)C(O)C1O (centres undefined)	8	-6	51*!	18	0	3
Cc1ccc(N(CC(=O)Nc2ccc(Br)c(C)c2)S(=O)(=O)c2c(C)[nH]c(=O)[nH]c2=O)cc1	2	1	-5	-9	-1	-4
CCc1ccc(OCC(=O)O/N=C(\N)c2ccncc2)c(Br)c1	0	3	7	-111	0	.
C[C@@H]1CN([C@@H](C)CO)C(=O)CCCn2nncc2CO[C@H]1CN(C)Cc1ccc(O)cc1	-4	.	.	.	-2	.
COc1ccc(NC(=O)C2Cc3c(-c4ccc(NC(C)=O)cc4)ccnc3O2)cc1OC (centres undefined)	3	.	.	1	-1	.
COc1ccccc1-c1sc2cc3c(cc2c1-c1ccc(O)cc1)OCO3	4	.	19	-18	1	.
Nc1nc(=S)c2[nH]cnc2[nH]1	-4	1	57*	7	-1	-2
Clc1ccc(-c2nnc3n2N=C(c2ccc(-c4ccccc4)cc2)CS3)cc1	-5	.	.	.	.	.
Cc1cc(/C=N\NC(=O)c2cccs2)c(C)n1-c1ccc2ncccc2c1	0	5	93*	-81	-1	0
CC1CC(C)CN(C(=O)c2ccc(C#N)cc2)C1 (centres undefined)	-1	3	60*	-2	-2	10
COc1cccc(OC)c1OCCCCc1c(C)n[nH]c1C	3	1	59*	-2	0	3
COc1ccc(N2CCN(C(=O)c3ccc4ccccc4n3)CC2)cc1	-2	3	41	-21	-2	7
O=c1[nH]c(=O)c2cc3ccccc3nc2[nH]1	-1	.	.	7	0	.
Nc1nc(Nc2ccccc2)nc2c1ncn2[C@@H]1O[C@H](CO)[C@@H](O)[C@H]1O	-1	-4	56*	3	-2	14
CCOc1cccc(C2CC(=O)Nc3cc(OC)c(OC)cc32)c1 (centres undefined)	-2	-1	51*	-29	0	8
COc1ccc(C(=O)Nc2cc(C(C)=O)c(C)oc2=O)cc1	0	5	-11	-24	-2	.
COc1ccc(NC(=O)CN(C)C(=O)c2ccc(N3CCCC3)c([N+](=O)[O-])c2)cc1	10	-4	5	10	-3	.
Nc1nc(=S)c2[nH]c(=S)[nH]c2[nH]1	-9	.	.	4	-5	.
COc1ccc(-n2c(=S)[nH]c3cc(C(=O)NCCCN4CCOCC4)ccc3c2=O)cc1OC	6	0	56*	6	1	-9
O=C(NCc1cccnc1)c1ccc(-c2ccc(Cl)cc2)o1	0	3	0	6	-2	.
NC(=O)c1ccccc1NC(=O)c1cc(S(=O)(=O)N2CCCCC2)ccc1N1CCOCC1	4	2	6	-24	0	-4
CCc1ccc2c(c1)NC(=O)C2(C)Cc1ccccc1C#N (centres undefined)	2	.	.	10	1	.
O=C(Nc1ccccc1)n1ccc2ccc(-c3ccc4cc[nH]c4c3)cc21	4	.	.	.	.	.
Cc1nc(SCC(=O)N(C)Cc2ccco2)c2c(C)c(C)sc2n1	-1	-2	17	2	0	.
